Source: PubChem BioAssay (Broad Institute)
This excerpt belongs to a sample that is enriched for hits.
GSK3B inh = inhibitors of human GSK3beta kinase; P49841; GST-GSK3beta kinase, ADP-Glo luminescence, 60 min; hits give low values; activity score (negative = inhibition), % at 10 µM; 0.038% of 300,000 active; AID 2097;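 active = more than half of replicate wells score below -50%, meaning over 50% inhibition versus plate controls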;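 note: 0% = median DMSO wells and -100% = median GW8510 positive control wells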
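test system = GST-tagged human GSK3beta kinase, cell-free | reagent = 25 µM ATP with peptide substrate | dosing = one dose of 10 µM per compound | schedule = 60 min reaction, RT | detection = luminescent ADP-Glo measurement of ADP formed | control set = DMSO neutral wells and GW8510 at 20 µM as positive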
Dyrk1A ADPGlo = inhibitors of rat Dyrk1A kinase; AID 504441; ADP-Glo luminescence, NFATc1 peptide; inhibition, % at 12.5 µM; 0.43% of 310,000 active; Q63470; in the data active = inhibition above about 50%;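 note: plate controls were vehicle with enzyme for no effect and no enzyme for full effect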
STK33 kinase inh = human STK33 kinase inhibition. Q9BYT3. purified STK33, MBP phosphorylation, ADP-Glo luminescence. inhibition, % at 10 µM. 0.073% of 320,000 active. AID 2661;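 active = inhibition at or above 25%, using the most active replicate where run in duplicate; inactive = inhibition below 25%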
Target sequence (Q9BYT3 whole entry, looked up): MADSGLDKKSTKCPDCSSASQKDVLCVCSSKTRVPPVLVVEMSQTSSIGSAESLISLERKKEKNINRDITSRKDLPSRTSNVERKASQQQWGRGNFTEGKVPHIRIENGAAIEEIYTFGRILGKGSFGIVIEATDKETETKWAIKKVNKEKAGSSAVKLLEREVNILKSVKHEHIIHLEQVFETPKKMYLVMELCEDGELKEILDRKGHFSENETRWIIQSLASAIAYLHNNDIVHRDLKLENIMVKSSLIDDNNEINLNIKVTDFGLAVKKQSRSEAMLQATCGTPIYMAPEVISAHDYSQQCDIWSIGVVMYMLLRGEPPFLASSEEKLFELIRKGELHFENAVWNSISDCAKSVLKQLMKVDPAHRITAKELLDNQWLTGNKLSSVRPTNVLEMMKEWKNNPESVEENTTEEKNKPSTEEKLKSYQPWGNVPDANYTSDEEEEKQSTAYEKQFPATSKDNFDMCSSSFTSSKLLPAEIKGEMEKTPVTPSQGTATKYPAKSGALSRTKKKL
GSK3 alpha inh = inhibitors of human GSK-3 alpha kinase. P49840. ADP-Glo luminescence, 60 min. inhibition, % at 10 µM. 0.1% of 320,000 active. AID 2650;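 active = more than half of replicates show inhibition above 20%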;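 note: GST-tagged GSK-3 alpha with peptide substrate and 25 µM ATP; 0% = DMSO neutral wells and 100% = GW8510 positive control wells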
ADP-Glo artifact = counter-screen for Dyrk1A inhibitors: ADP-Glo luciferase artifacts | ADP-Glo luciferase artifact assay, no Dyrk1A, luminescence | AC50, µM (top dose mostly 12 µM), without a hit: top-dose activity change, negative = inhibition | shares compounds with Dyrk1A ADPGlo | 1,300 tested, under 10 active | AID 588348;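 active = fitted half-maximal dose AC50 no more than ten times the top valid tested dose, with luminescence dropping as dose rises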
Starred values were filed as active, the others as inactive; . = not tested or not shown.

SMILES	GSK3B inh	Dyrk1A ADPGlo	STK33 kinase inh	GSK3 alpha inh	ADP-Glo artifact
Cc1[nH][nH]c(=O)c1N=Nc1ccc(Br)c(Cl)c1	0	9	2	1	.
CC(Sc1ncccn1)C(=O)N1CCc2ccccc21 (configuration not stated)	.	-4	.	.	.
CC1=CC2=NC(=O)C(c3ccccc3)C(=O)N2C=C1 (configuration not stated)	.	3	.	.	.
C=CCOc1ccc(C=CC(=O)c2c(O)c(OC)c(OC)c(OC)c2OC)cc1	.	1	.	.	.
CC(=C/c1ccco1)/C=N/NC(=O)c1nnn(-c2nonc2N)c1CN(C)C	3	-2	-1	59*	.
CCC(=O)Nc1cccc(-c2cn3ccccc3n2)c1	4	3	-1	2	.
CCC(=O)N1CCN(c2ccnc3cc(Cl)ccc23)CC1	-7	55*	4	5	8%
Cc1cc(Br)ccc1NC(=O)CNC(=O)CNc1cccc([N+](=O)[O-])c1	.	-3	-2	-5	.
COc1c(C=O)c2c(c(OC)c1OC)-c1ccc(OC)c(=O)cc1C(NC(C)=O)CC2 (configuration not stated)	.	0	.	.	.
O=C(O)Cc1ccc(N=Nc2c(O)c(C(=O)O)cc3ccccc23)cc1	-5	35	10	7	.
Cc1cc2c(ccc3[nH]onc32)n1	-6	51*	2	3	8%
COc1cc2c(C(=O)N3CCN(c4ccccc4F)CC3)cn(C)c(=O)c2cc1OC	-19	17	-1	-6	.
O=C1NC(=S)S/C1=C/c1ccc(Oc2cnccn2)cc1	2	65*	0	-2	10%
N#CCCn1cc(/C=N/O)c(-c2ccccc2)n1	.	8	0	11	.
CN(Cc1c(C(=O)N/N=C/c2ccccc2)nnn1-c1nonc1N)c1ccccc1	-20	1	-1	-6	.
COc1cc(/C(C)=N/NC(=O)c2nnn(-c3nonc3N)c2-c2cccs2)ccc1O	-2	.	-1	-1	.
C/C(=N/Nc1ccnc2cc(Cl)ccc12)c1ccc(O)cc1	0	11	32*	0	.
NNc1nc(Nc2ccccc2)nc(Nc2ccccc2)n1	0	-23	1	-3	.
O=C(Nc1cccc(-c2nn[nH]n2)c1)c1csc2c1CCCC2	2	56*	5	3	7%
CCOC(=O)C1CCCN(c2c(NCCN(C)Cc3ccccc3)c(=O)c2=O)C1 (configuration not stated)	-4	61*	-1	-1	6%
Cc1ccc(C)c(NC(=O)C2CCCN2S(=O)(=O)c2ccc3c(c2)n(C)c(=O)c(=O)n3C)c1 (configuration not stated)	6	2	-3	-1	.
O=c1c(O[C@@H]2O[C@H](CO)[C@@H](O)[C@H](O)[C@H]2O)c(-c2ccc(O)c(O)c2)oc2cc(O)cc(O)c12	-47	.	.	.	.
Cc1ccccc1-n1c(C)cc(/C=C2/C(=N)N3C(c4ccccc4)=CSC3=NC2=O)c1C	3	2	-1	-3	.
Cc1ncc([N+](=O)[O-])n1S(=O)(=O)c1cc(Br)ccc1Br	-1	-3	0	-7	.
N#C/C(=N\Nc1c(Cl)cccc1Cl)C(=O)NN	-24	5	14	75*	.
SMILES	GSK3B inh	Dyrk1A ADPGlo	STK33 kinase inh	GSK3 alpha inh	ADP-Glo artifact
CC1=NN(C(=O)COc2ccccc2)C(O)(c2cccnc2)C1 (configuration not stated)	-5	-2	-2	-2	.
Cc1nc2cc(Cl)c(Cl)cc2n1-c1ccccn1	-3	21	1	3	.
CN(C)C/C=C/C(=O)Nc1cccc(-c2c[nH]c3ncnc(Oc4ccc(NC(=O)CC(=O)Nc5ccc(F)cc5)cc4F)c23)c1	.	68*	62*	2	.
CCC1COCCS(=O)(=O)N1Cc1cccc(Cl)c1 (configuration not stated)	1	0	0	-1	.
Cc1nc(N)sc1-c1csc(Nc2ccccc2)n1	-2	52*	0	3	8%
Cc1ccccc1NC1=C/C(=N\S(=O)(=O)c2ccc(C(=O)O)cc2)c2ccccc2C1=O	-13	62*	5	22	6%
Cn1cccc1C(=O)NCc1ccc(S(N)(=O)=O)cc1	-1	-4	-1	-1	.
CCOc1ccc(-c2c(C(=O)N/N=C/c3ccoc3)nnn2-c2nonc2N)cc1	0	3	0	7	.
c1ccc(Cc2nnc3sc(-c4ccc5c(c4)OCCO5)nn23)cc1	2	80*	0	8	9%
Cc1cc(=O)oc2cc(NC(=O)c3ccc(OC(F)F)cc3)ccc12	0	-4	-1	-3	.
COc1ccc(Nc2nc(-c3cccs3)nc3ccccc23)cc1S(=O)(=O)N1CCOCC1	0	9	-1	-2	.
COc1ccccc1N=c1oc2cc(O)ccc2cc1C(N)=O	2	93*	37*	61*	7%
C/C(=N\NC(=O)c1nnn(-c2nonc2N)c1-c1cccs1)c1cccc(O)c1	0	11	0	66*	.
CSCC(=O)Nc1nc(-c2ccc3c(c2)OCCO3)cs1	-3	68*	0	2	8%
OCCNc1cc(Cl)ncn1	4	-2	-2	-1	.
O=[N+]([O-])c1ccc(O)c(C=NNc2ccc(S(=O)(=O)O)cc2)c1	.	73*	.	.	9%
Cc1[nH][nH]c(=O)c1N=Nc1ccccc1Cl	-10	55*	0	20	8%
CCOC(=O)C1=C(C)NC(=S)NC1c1ccc(OCC(=O)N2CCCCC2)cc1 (configuration not stated)	-1	1	2	0	.
CCOC(=O)C1CCCN(c2c(NCCCN3CCCC(C)C3)c(=O)c2=O)C1 (configuration not stated)	1	59*	-1	-2	7%
COc1cc(/C=N/NC(=O)c2cc(C)oc2C)cc(OC)c1OC	0	1	-1	-2	.
COc1ccc2c(c1)c(=O)oc1c(C)c(OCc3cc(C(=O)O)oc3C)ccc12	-4	51*	3	16	8%
Cc1[nH]ccc2c1[nH]c1cc(=O)ccc12	0	93*	3	4	8%
CSc1nc(SCC(=O)NCc2ccco2)c2c3c(sc2n1)CN(C)CC3	-35	63*	-1	0	8%
c1ccc(-c2nnc3sc(Cc4cccs4)nn23)cc1	-3	59*	0	3	10%
Cc1ccc(-c2nc(Nc3ccc(O)cc3)c3ccccc3n2)cc1	2	.	0	5	.
SMILES	GSK3B inh	Dyrk1A ADPGlo	STK33 kinase inh	GSK3 alpha inh	ADP-Glo artifact
CN(CC(=O)Nc1cccc(F)c1)C(=O)C1CCC(C(=O)N(C)CC(=O)Nc2cccc(F)c2)CC1 (configuration not stated)	.	3	.	.	.
O=C(CSc1ncnc2c1cnn2CCc1ccccc1)Nc1cccc(C(F)(F)F)c1	-1	2	0	.	.
O=S(=O)(Nc1c(S(=O)(=O)c2ccccc2)c2nc3ccccc3nc2n1C1CCCCC1)c1ccccc1	-1	75*	0	2	10%
Oc1ccc2c(ccc3[nH]cnc32)c1	2	79*	13	2	7%
COC(=O)C1=C(C)N(Cc2ccccc2)C(=NCc2cccc(C(F)(F)F)c2)N[C@H]1c1cccc(C(F)(F)F)c1	.	-6	4	3	.
c1ccc(-c2csc3nnc(SCc4ccc5c(c4)OCO5)n23)cc1	-4	58*	3	9	7%
